IC50, inhibition of growth and inhibition data for 13 molecules are collected here from ChEMBL document CHEMBL2069295, “Discovery of 6-substituted 4-anilinoquinazolines with dioxygenated rings as novel EGFR tyrosine kinase inhibitors” (Bioorg Med Chem Lett, 2012).

In brackets after ≈: the same amount, converted by molar mass. Activity calls are given as the source filed them. No cut-off for these calls is given here. Where only a bound is given, the exact number is not on record here.

By IC50 is commonly meant the concentration at which inhibition is half-maximal.

Assay [1] addresses T1, Epidermal growth factor receptor (Homo sapiens, UniProt P00533). The experiment in a line: Inhibition of EGFR in human A431 cell lysate using tyrosine/glutamic acid polymer as substrate by ELISA. On the set-up: species or system A-431.
In assay [2] the test system is A549. The assay can be described thus: Antiproliferative activity against human A549 cells after 24 to 48 hrs by WST1 assay. It is filed as functional, cell-based. (In general: Formazan colour is commonly taken as a measure of viable cells.)
Assay [3] relates to B16-F10. The experiment in a line: cells. Conditions: Mus musculus.
Assay [4] concerns MCF7. The experiment in a line: cells. Conditions: Homo sapiens.
Assay [5] concerns B16-F10. The experiment in a line: Growth inhibition of mouse B16F10 cells at 10 ug/mL after 24 to 48 hrs by WST1 assay. It is filed as functional. Conditions: read-out: GI. In short, it runs like this:
(§1)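 Single-concentration growth inhibition at 10 µg/mL, the top concentration used because higher levels precipitated in culture medium. Three separate experiments, each in triplicate.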

For assay [6], the system named is A-431. The assay can be described thus: Antiproliferative activity against human A431 cells after 24 to 48 hrs by WST1 assay. Format: functional, cell-based.
Assay [7] has as its target Receptor tyrosine-protein kinase erbB-2 (Homo sapiens, UniProt P04626). The assay can be described thus: Inhibition of recombinant HER2 expressed in baculovirus infected Sf9 cells using [32P]ATP incubated for 30 mins prior to ATP addition measured after 20 mins by liquid scintillation counting.
The target in assay [8] is Vascular endothelial growth factor receptor 2 (Homo sapiens, UniProt P35968). The experiment in a line: Inhibition of VEGFR2 using ATP incubated for 30 mins prior to ATP addition measured after 60 mins by fluorimetry.
The target in assay [9] is T1, Epidermal growth factor receptor. The assay can be described thus: Inhibition of EGFR in human A431 cells assessed as inhibition of EGF-stimulated autophosphorylation at 100 nM incubated for 1 hr prior to EGF-induction measured after 15 mins by Western blot analysis. Format: cell-based. The settings on record: A-431. In short, it runs like this:
(§2)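 A431 cells were incubated […] with compound at 10 or 100 nM, then stimulated with EGF. Whole-cell lysates were Western blotted with an anti-phosphotyrosine antibody to detect EGFR autophosphorylation.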
Background: A western blot detects proteins with antibodies after separation by electrophoresis.

For assay [10] the target is unchanged. The assay can be described thus: Inhibition of EGFR in human A431 cells assessed as inhibition of EGF-stimulated autophosphorylation at 10 nM incubated for 1 hr prior to EGF-induction measured after 15 mins by Western blot analysis. Format: cell-based. Conditions: A-431. In short, it runs like this:
as §2

The test system of assay [11] is MCF7. The assay can be described thus: Growth inhibition of human MCF7 cells at 10 ug/mL after 24 to 48 hrs by WST1 assay. Format: functional. Conditions: read-out: GI. In short, it runs like this:
as §1

Assay [12] concerns A549. The experiment in a line: Growth inhibition of human A549 cells at 10 ug/mL after 24 to 48 hrs by WST1 assay. It is filed as functional. Conditions: read-out: GI. In short, it runs like this:
as §1

T1 sequence (P00533 whole entry): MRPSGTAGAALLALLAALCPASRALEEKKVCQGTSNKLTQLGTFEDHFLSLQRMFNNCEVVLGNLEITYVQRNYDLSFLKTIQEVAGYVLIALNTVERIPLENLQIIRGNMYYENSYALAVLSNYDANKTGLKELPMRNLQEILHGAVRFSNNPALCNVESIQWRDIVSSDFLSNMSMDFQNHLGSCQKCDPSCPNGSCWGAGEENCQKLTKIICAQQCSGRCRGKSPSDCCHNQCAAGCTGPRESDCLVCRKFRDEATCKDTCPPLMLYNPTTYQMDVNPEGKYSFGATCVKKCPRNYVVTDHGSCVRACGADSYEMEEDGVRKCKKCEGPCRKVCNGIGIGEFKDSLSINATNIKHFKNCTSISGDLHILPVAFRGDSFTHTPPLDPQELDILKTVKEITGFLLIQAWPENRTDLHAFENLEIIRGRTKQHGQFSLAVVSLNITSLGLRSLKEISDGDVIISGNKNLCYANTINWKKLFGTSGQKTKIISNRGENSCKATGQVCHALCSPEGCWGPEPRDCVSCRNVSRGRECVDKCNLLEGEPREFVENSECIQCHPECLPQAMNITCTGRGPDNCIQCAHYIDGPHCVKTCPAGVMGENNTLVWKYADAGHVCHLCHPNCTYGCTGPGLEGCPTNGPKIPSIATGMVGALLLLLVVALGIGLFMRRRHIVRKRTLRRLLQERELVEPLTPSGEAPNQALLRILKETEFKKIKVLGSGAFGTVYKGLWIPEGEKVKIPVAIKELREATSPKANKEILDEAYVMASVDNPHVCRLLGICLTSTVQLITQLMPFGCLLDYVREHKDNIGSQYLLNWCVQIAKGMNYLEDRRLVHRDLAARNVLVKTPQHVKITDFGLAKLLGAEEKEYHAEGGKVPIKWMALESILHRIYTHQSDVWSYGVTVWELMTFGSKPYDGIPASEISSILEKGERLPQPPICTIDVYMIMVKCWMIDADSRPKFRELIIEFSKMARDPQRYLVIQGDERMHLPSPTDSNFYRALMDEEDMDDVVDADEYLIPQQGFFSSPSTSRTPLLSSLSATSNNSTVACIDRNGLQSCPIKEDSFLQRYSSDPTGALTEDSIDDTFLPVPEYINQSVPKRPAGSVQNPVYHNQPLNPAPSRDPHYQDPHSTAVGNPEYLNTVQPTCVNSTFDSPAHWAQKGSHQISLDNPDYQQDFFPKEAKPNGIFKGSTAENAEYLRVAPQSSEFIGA
Sequence of Receptor tyrosine-protein kinase erbB-2 (P04626 whole entry): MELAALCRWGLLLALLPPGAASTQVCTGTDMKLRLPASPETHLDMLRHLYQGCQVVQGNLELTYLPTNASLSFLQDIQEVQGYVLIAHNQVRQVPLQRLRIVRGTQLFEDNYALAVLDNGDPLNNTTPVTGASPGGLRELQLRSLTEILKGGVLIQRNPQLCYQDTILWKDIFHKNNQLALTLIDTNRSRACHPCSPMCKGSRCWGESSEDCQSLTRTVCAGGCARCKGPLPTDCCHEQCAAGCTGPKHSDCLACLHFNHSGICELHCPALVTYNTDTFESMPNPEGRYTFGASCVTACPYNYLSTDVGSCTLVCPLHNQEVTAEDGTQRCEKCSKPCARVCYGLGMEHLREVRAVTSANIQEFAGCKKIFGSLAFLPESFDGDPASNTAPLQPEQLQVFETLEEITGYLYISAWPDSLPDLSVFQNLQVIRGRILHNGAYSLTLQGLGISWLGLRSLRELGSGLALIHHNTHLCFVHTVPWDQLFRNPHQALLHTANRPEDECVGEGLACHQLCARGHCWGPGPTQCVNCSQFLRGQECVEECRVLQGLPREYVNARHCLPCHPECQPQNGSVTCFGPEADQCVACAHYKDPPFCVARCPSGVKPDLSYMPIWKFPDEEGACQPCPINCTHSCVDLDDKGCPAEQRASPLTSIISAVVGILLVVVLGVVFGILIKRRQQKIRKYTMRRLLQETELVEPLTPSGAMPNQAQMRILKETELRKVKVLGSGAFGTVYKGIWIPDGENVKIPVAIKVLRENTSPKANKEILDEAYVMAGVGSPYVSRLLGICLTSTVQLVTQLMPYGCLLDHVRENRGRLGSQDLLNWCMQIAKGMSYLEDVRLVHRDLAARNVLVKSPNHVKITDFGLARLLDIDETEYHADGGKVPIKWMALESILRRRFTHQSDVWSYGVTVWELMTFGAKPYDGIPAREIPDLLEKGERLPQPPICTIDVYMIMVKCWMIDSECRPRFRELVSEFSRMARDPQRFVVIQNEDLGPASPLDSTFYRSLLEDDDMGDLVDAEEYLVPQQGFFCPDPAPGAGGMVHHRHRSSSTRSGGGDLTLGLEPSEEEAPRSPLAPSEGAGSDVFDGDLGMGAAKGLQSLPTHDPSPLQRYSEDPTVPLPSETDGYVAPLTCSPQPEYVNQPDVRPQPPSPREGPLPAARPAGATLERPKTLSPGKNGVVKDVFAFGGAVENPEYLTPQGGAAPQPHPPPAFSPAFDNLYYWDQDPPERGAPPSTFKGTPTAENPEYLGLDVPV
Sequence of Vascular endothelial growth factor receptor 2 (P35968 whole entry): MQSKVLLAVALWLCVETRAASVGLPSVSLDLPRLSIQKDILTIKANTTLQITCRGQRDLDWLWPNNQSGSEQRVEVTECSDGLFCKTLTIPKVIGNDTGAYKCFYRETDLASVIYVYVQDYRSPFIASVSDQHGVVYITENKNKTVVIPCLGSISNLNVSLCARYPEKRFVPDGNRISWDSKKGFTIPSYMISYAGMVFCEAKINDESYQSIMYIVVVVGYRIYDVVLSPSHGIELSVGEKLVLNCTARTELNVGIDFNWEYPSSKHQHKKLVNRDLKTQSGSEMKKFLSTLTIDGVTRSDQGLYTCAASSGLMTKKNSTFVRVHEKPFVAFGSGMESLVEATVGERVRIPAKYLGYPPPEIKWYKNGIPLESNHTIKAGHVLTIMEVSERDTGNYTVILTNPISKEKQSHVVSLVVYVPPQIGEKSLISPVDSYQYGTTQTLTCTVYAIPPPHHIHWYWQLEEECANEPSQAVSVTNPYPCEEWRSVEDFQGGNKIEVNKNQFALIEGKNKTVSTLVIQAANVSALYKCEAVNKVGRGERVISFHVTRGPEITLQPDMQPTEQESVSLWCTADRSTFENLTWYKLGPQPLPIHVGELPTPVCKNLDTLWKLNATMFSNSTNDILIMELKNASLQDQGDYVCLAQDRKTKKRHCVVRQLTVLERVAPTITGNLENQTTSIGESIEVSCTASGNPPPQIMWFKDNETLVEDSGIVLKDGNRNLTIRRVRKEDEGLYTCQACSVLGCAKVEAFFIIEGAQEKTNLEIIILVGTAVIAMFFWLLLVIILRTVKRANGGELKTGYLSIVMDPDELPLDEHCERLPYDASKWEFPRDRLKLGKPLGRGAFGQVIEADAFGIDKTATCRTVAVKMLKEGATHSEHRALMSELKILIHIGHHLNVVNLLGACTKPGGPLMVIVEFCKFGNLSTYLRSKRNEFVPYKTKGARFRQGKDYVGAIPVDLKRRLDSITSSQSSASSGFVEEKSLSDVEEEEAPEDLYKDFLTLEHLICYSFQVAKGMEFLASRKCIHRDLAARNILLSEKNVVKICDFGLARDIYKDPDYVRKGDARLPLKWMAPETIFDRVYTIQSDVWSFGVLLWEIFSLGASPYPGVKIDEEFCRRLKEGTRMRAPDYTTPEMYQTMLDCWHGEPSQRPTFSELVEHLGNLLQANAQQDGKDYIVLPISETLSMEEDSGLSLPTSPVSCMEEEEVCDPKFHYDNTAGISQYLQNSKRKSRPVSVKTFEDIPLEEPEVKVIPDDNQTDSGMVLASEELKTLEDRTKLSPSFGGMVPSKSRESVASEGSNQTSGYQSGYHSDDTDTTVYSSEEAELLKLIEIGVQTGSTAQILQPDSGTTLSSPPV

`O=C(Nc1ccc2ncnc(Nc3cccc(Cl)c3)c2c1)C1COc2ccccc2O1` (stereo unspecified): the half-maximal inhibitory concentration (IC50) is 2750 nM in assay [1]; 61.2 µg/mL (≈ 141 µM) in assay [2]; more than 100 µg/mL in assay [3]; 52.2 µg/mL (≈ 121 µM) in assay [4]; 19.9 µg/mL (≈ 45.9 µM) in [6]. Besides, the inhibition of growth at 10 µg/mL in [5] was less than 50%.

In the case of `Clc1cccc(Nc2ncnc3ccc(NCc4ccc5c(c4)OCCCCO5)cc23)c1`, the IC50 is 920 nM in [1]; 44.8 µg/mL (≈ 100 µM) in [2]; 17.5 µg/mL (≈ 39.1 µM) in assay [3]; more than 10000 nM in [7]; 21.3 µg/mL (≈ 47.7 µM) in [4]; more than 10000 nM in assay [8]. Besides, the concentration for half-maximal inhibition (IC50) in [6] was 13.3 µg/mL (≈ 29.8 µM).

Turning to `Brc1cccc(Nc2ncnc3ccc(NCc4ccc5c(c4)OCCCCO5)cc23)c1`, the concentration for half-maximal inhibition (IC50) in assay [1] is 1140 nM; in [2], more than 100 µg/mL; in assay [3] it was 20.6 µg/mL (≈ 42 µM); in assay [4], 32.1 µg/mL (≈ 65.2 µM); in assay [6] it was 15 µg/mL (≈ 30.6 µM).

For the molecule `Clc1cccc(Nc2ncnc3ccc(NCc4ccc5c(c4)OCCCO5)cc23)c1`, the IC50 in [1] is 216 nM; in assay [2] it was 31 µg/mL (≈ 71.7 µM); in assay [3], 2.14 µg/mL (≈ 4.94 µM); in [4] it was 4.28 µg/mL (≈ 9.89 µM); in [6], 2.59 µg/mL (≈ 5.98 µM). Moreover, the inhibition result in [9] was “Active”.

Consider `Brc1cccc(Nc2ncnc3ccc(NCc4ccc5c(c4)OCO5)cc23)c1`, for which the IC50 in [1] was determined as 630 nM; in assay [2] it was 68.7 µg/mL (≈ 153 µM); in [3], 3.62 µg/mL (≈ 8.06 µM); in assay [4], 14.5 µg/mL (≈ 32.2 µM); in assay [6], 6.82 µg/mL (≈ 15.2 µM).

Take `Brc1cccc(Nc2ncnc3ccc(NCc4ccc5c(c4)OCCCO5)cc23)c1`: the inhibition entry in [10] and in assay [9] was “Active” in each case. Also, the IC50 in [1] is 98 nM; in [2] it was 15.5 µg/mL (≈ 32.5 µM); in [3] it was 1.99 µg/mL (≈ 4.17 µM); in assay [7], 4800 nM; in assay [4], 5.02 µg/mL (≈ 10.5 µM); in assay [8], more than 10000 nM. This molecule also showed an IC50 in assay [6] of 2.77 µg/mL (≈ 5.8 µM).

With `Brc1cccc(Nc2ncnc3ccc(NCc4ccc5c(c4)OCCO5)cc23)c1`, the half-maximal inhibitory concentration (IC50) in [1] was 1020 nM; in [2] it was 58.3 µg/mL (≈ 126 µM); in assay [3], 12 µg/mL (≈ 25.9 µM); in [4], 10.7 µg/mL (≈ 23.1 µM); in assay [6], 12.5 µg/mL (≈ 27.1 µM).

With `O=C(Nc1ccc2ncnc(Nc3cccc(Br)c3)c2c1)C1COc2ccccc2O1` (stereo unspecified), the IC50 in assay [1] was 3680 nM; in assay [2], 73.8 µg/mL (≈ 155 µM); in assay [3], 50.1 µg/mL (≈ 105 µM); in assay [4] it was more than 100 µg/mL; in assay [6] it was 42.9 µg/mL (≈ 89.9 µM). Moreover, the inhibition entry in assay [9] is “Active”. For the same molecule, the inhibition of growth at 10 µg/mL in assay [11] is less than 50%.

With `Clc1cccc(Nc2ncnc3ccc(NCc4ccc5c(c4)OCCO5)cc23)c1`, the IC50 was determined as 16.3 µg/mL (≈ 39 µM) in assay [3] and 23.1 µg/mL (≈ 55.3 µM) in [4].

Consider `COc1cc2ncnc(Nc3cccc(Br)c3)c2cc1OC`, for which the IC50 in [2] stood at 8.13 µg/mL (≈ 22.6 µM); in [4] it was 3.21 µg/mL (≈ 8.91 µM); in [6], 2.26 µg/mL (≈ 6.27 µM).

As for `Clc1cccc(Nc2ncnc3ccc(NCc4ccc5c(c4)OCO5)cc23)c1`, the results for the half-inhibitory concentration (IC50) in assay [7], in [4] and in [8] were 6500 nM, 7.36 µg/mL (≈ 18.2 µM) and more than 10000 nM, respectively.

In the case of `O=C(Nc1ccc2ncnc(Nc3cccc(Cl)c3)c2c1)c1cccc2c1OCCO2`, the IC50 is 1290 nM in assay [1]; more than 100 µg/mL in [2]; 9.86 µg/mL (≈ 22.8 µM) in [3]; more than 100 µg/mL in assay [4]; 46.6 µg/mL (≈ 108 µM) in [6]. Further, the inhibition of growth at 10 µg/mL in assay [12] and in assay [11] was less than 50% in each case.

In the case of `O=C(Nc1ccc2ncnc(Nc3cccc(Br)c3)c2c1)c1cccc2c1OCCO2`, the half-maximal inhibitory concentration (IC50) in assay [1] was 1630 nM; in assay [2], 84 µg/mL (≈ 176 µM); in assay [3] it was more than 100 µg/mL; in assay [4], 59.5 µg/mL (≈ 125 µM); in [6] it was 20.3 µg/mL (≈ 42.6 µM). Besides, in [5], the inhibition of growth at 10 µg/mL was less than 50%.
